This note sets out measurements from publication PMC7199890 (European journal of medicinal chemistry, 2019).

pKi: −log10 of the molar value. Values joined by “and” are separate entries in the source; they are usually repeats but may differ in a detail not shown here. Equal values may be shown once. Where a name gives a salt, the structure may show the parent alone.

Common to all, as to assay: Radioligand binding
One assay has as its target T1, hA1AR (Homo sapiens, UniProt P30542).
T1 sequence (P30542 1-326): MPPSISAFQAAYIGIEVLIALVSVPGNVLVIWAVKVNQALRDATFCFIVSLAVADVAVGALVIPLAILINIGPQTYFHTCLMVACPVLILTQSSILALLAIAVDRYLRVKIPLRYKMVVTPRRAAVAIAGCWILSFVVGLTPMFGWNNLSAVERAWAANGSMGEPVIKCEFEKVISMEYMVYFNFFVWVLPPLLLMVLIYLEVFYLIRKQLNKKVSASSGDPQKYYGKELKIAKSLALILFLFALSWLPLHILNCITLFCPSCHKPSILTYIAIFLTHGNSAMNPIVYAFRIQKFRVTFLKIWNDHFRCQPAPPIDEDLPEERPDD
The settings on record: read-out: hA1 % of inhibition. The method, boiled down:
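Membranes came from CHO cells expressing recombinant hA1AR, labelled with [3H]R-PIA. ADA (3 units/mL) was present during membrane preparation, a 30 min 30 °C preincubation and radioligand incubation. Test compound was dissolved in DMSO and diluted in buffer, DMSO ≤2% final. Incubations ended by GF/B filtration and three buffer rinses. The read-out is % inhibition of specific binding at a single concentration.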

A further assay addresses hA2AAR (Homo sapiens, UniProt P29274). The settings on record: for hA1/hA2A: selectivity ratio of Ki values.
Another assay deals with T2, hA3AR (Homo sapiens, UniProt P0DMS8).
T2 sequence (P0DMS8 1-318): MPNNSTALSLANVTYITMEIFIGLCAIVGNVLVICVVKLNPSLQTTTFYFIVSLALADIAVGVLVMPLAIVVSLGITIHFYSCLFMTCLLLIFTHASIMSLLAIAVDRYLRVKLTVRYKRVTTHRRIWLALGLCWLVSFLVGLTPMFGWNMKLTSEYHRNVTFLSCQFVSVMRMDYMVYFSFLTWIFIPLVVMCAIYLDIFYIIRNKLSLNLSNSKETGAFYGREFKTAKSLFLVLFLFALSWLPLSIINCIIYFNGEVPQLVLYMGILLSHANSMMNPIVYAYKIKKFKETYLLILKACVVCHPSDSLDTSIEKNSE
The settings on record: for hA1/hA3 / hA2A/hA3: selectivity ratio of Ki values. The method, boiled down:
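Displacement of [125I]AB-MECA binding on membranes from CHO cells expressing recombinant hA3AR. […] ADA (3 units/mL) was present during membrane preparation, a 30 min 30 °C preincubation and radioligand incubation. DMSO was ≤2% final. At least six competitor concentrations spanning 3 log units were used. Incubations ended by GF/B filtration and three rinses.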

Sequence of hA2AAR (P29274 whole entry): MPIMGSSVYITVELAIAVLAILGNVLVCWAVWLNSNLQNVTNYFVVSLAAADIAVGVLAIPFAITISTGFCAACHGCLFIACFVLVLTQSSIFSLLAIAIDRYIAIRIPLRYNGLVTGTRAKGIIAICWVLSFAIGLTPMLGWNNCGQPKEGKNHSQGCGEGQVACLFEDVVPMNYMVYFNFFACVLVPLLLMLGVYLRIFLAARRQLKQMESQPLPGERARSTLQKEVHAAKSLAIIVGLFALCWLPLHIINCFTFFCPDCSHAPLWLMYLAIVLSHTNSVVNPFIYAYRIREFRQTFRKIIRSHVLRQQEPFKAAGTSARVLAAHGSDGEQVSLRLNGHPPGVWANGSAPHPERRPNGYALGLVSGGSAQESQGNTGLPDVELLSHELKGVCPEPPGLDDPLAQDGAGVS

By inhibition is commonly meant the percentage by which the read-out fell short of the control. For the compound `Cn1cc2c(nc(NC(=O)Nc3ccc(CC(=O)NCCCNC(=S)Nc4ccc(-c5c6ccc(=O)cc-6oc6cc(O)ccc56)c(C(=O)O)c4)cc3)n3nc(-c4ccco4)nc23)n1` [Compound 14, 5-(3-(3-(2-(4-(3-(2-(furan-2-yl)-8-methyl-8H-pyrazolo[4,3-e][1,2,4]triazolo[1,5-c]pyrimidin-5-yl)ureido)phenyl)acetamido)propyl)thioureido)-2-(6-hydroxy-3-oxo-3H-xanthen-9-yl)benzoate], the inhibition at 10 µM at hA1AR is 27%. In addition, the hA1/hA2A on hA2AAR is listed as more than 96. At hA3AR, the hA1/hA3 is more than 96 and the hA2A/hA3 amounted to 1.

In general, pKi refers to −log10 of the Ki, conventionally taken in molar units. With `Cn1cc2c(nc(NC(=O)Nc3ccc(CC(=O)NCCCOCCOCCOCCCNC(=S)Nc4ccc(-c5c6ccc(=O)cc-6oc6cc(O)ccc56)c(C(=O)O)c4)cc3)n3nc(-c4ccco4)nc23)n1` [Compound 18, 5-(3-(1-(4-(3-(2-(furan-2-yl)-8-methyl-8H-pyrazolo[4,3-e] [1,2,4]triazolo[1,5-c]pyrimidin-5-yl)ureido)phenyl)-2-oxo-7,10,13-trioxa-3-azahexadecan-16-yl)thioureido)-2-(6-hydroxy-3-oxo-3H-xanthen-9-yl)benzoate], the inhibition at 10 µM on hA1AR was 32%. For the same compound, at hA2AAR, the negative logarithm of the Ki (pKi) was 7.04 and the hA1/hA2A is reported as more than 109. Moreover, on hA3AR, the pKi is 6.68, the hA1/hA3 was more than 48 and the hA2A/hA3 is recorded as 0.44.

In the case of `Cn1cc2c(nc(NC(=O)Nc3ccc(CC(=O)NCCOCCOCCNC(=S)Nc4ccc(-c5c6ccc(=O)cc-6oc6cc(O)ccc56)c(C(=O)O)c4)cc3)n3nc(-c4ccco4)nc23)n1` [Compound 17, 5-(3-(2-(2-(2-(2-(4-(3-(2-(furan-2-yl)-8-methyl-8H-pyrazolo[4,3-e][1,2,4]triazolo[1,5-c]pyrimidin-5-yl)ureido)phenyl)acetamido)ethoxy)ethoxy)ethyl)thioureido)-2-(6-hydroxy-3-oxo-3H-xanthen-9-yl)benzoate], at hA1AR, the inhibition at 10 µM was found to be 29%. For the same compound, on hA2AAR, the negative logarithm of the Ki (pKi) is 7.02 and the hA1/hA2A was more than 94. For the same compound, on hA3AR, the negative-log Ki (pKi) was 6.86, the hA1/hA3 is given as more than 73 and the hA2A/hA3 is 0.69.

Consider `Cn1cc2c(nc(NC(=O)Nc3ccc(CC(=O)NCCCCNC(=S)Nc4ccc(-c5c6ccc(=O)cc-6oc6cc(O)ccc56)c(C(=O)O)c4)cc3)n3nc(-c4ccco4)nc23)n1` [Compound 15, 5-(3-(4-(2-(4-(3-(2-(furan-2-yl)-8-methyl-8H-pyrazolo[4,3-e][1,2,4]triazolo[1,5-c]pyrimidin-5-yl)ureido)phenyl)acetamido)butyl)thioureido)-2-(6-hydroxy-3-oxo-3H-xanthen-9-yl)benzoate], for which the inhibition at 10 µM at hA1AR turned out to be 28%. Also, at hA2AAR, the hA1/hA2A was more than 129. In addition, on hA3AR, the hA2A/hA3 was 0.82.

Regarding `Cn1cc2c(nc(NC(=O)Nc3ccc(CC(=O)NCCCCCNC(=S)Nc4ccc(-c5c6ccc(=O)cc-6oc6cc(O)ccc56)c(C(=O)O)c4)cc3)n3nc(-c4ccco4)nc23)n1` [Compound 16, 5-(3-(5-(2-(4-(3-(2-(furan-2-yl)-8-methyl-8H-pyrazolo[4,3-e][1,2,4]triazolo[1,5-c]pyrimidin-5-yl)ureido)phenyl)acetamido)pentyl)thioureido)-2-(6-hydroxy-3-oxo-3H-xanthen-9-yl)benzoate], the inhibition at 10 µM at hA1AR stood at 21%. Moreover, the hA1/hA2A at hA2AAR is more than 94. Further, on hA3AR, the hA1/hA3 is on record as more than 103 and the hA2A/hA3 is recorded as 1.1.

On to `Cn1cc2c(nc(NC(=O)Nc3ccc(CC(=O)NCCCN)cc3)n3nc(-c4ccco4)nc23)n1` [Compound 9, N-(3-aminopropyl)-2-(4-(3-(2-(furan-2-yl)-8-methyl-8H-pyrazolo[4,3-e][1,2,4]triazolo[1,5-c]pyrimidin-5-yl)ureido)phenyl) acetamide trifluoroacetate salt], for which the hA1/hA2A at hA2AAR is more than 57. Also, on hA3AR, the hA1/hA3 is more than 1240 and the hA2A/hA3 is 21.7.

In the case of `Cn1cc2c(nc(NC(=O)Nc3ccc(CC(=O)NCCCOCCOCCOCCCN)cc3)n3nc(-c4ccco4)nc23)n1.O=C(O)C(F)(F)F` [Compound 13, N-(3-(2-(2-(3-aminopropoxy)ethoxy)ethoxy)propyl)-2-(4-(3-(2-(furan-2-yl)-8-methyl-8H-pyrazolo[4,3-e][1,2,4]triazolo[1,5-c]pyrimidin-5-yl)ureido)phenyl)acetamide trifluoroacetate salt], on hA2AAR, the hA1/hA2A is more than 30. Besides, at hA3AR, the hA1/hA3 is recorded as more than 970 and the hA2A/hA3 amounted to 30.3.

On to `Cn1cc2c(nc(NC(=O)Nc3ccc(CC(=O)NCCCCNC(=O)OC(C)(C)C)cc3)n3nc(-c4ccco4)nc23)n1` [Compound 5, tert-Butyl (4-(2-(4-(3-(2-(furan-2-yl)-8-methyl-8H-pyrazolo [4,3-e][1,2,4]triazolo[1,5-c]pyrimidin-5-yl)ureido)phenyl)acetamido)butyl)carbamate], for which, on hA2AAR, the hA1/hA2A was more than 33. Moreover, on hA3AR, the hA1/hA3 was more than 2890 and the hA2A/hA3 came out at 88.

As to `Cn1cc2c(nc(NC(=O)Nc3ccc(CC(=O)NCCOCCOCCNC(=O)OC(C)(C)C)cc3)n3nc(-c4ccco4)nc23)n1` [Compound 7, tert-Butyl (2-(2-(2-(2-(4-(3-(2-(furan-2-yl)-8-methyl-8H-pyrazolo[4,3-e][1,2,4]triazolo[1,5-c]pyrimidin-5-yl)ureido)phenyl)acetamido)ethoxy)ethoxy)ethyl)carbamate], the hA1/hA2A on hA2AAR is more than 22. On hA3AR, the hA1/hA3 was more than 133.6 and the hA2A/hA3 was 6.1.

On to `C#CCCC(=O)Nc1nc2nn(C)cc2c2nc(-c3ccco3)nn12` [Compound 19, N-(2-(furan-2-yl)-8-methyl-8H-pyrazolo[4,3-e][1,2,4]triazolo[1,5-c]pyrimidin-5-yl)pent-4-ynamide], for which the inhibition at 10 µM at hA1AR worked out at 55%. At hA3AR, the hA1/hA3 is more than 909 and the hA2A/hA3 is given as 16.5.

Turning to `C#CCCCCC(=O)Nc1nc2nn(C)cc2c2nc(-c3ccco3)nn12` [Compound 21, N-(2-(furan-2-yl)-8-methyl-8H-pyrazolo[4,3-e][1,2,4]triazolo[1,5-c]pyrimidin-5-yl)hept-6-ynamide], on hA2AAR, the hA1/hA2A was determined as 5.9. On hA3AR, the hA1/hA3 is 122 and 122.7; the hA2A/hA3 was found to be 20.7.
